In ChEMBL document CHEMBL1156634, “Synthesis of somatostatin analogues containing C-terminal adamantane and their antiproliferative properties” (2008) one finds inhibition data, which are given here for 6 compounds.

Where a SMILES comes first, the peptide text is derived from it. Bridges are numbered along the chain shown (N, C = ends). [ ]: non-standard residue; d: D form.

Format in all cases: functional
The subject of assay [1] is A-431. Briefly: Antiproliferative activity against human A431 cells at 25 uM after 48 hrs by MTT assay. Particulars: A-431, 48 h. In short, it runs like this: (§1)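 MTT read-out: mitochondrial dehydrogenase reduces MTT to formazan in viable cells, cells solubilized with DMSO, absorbance read at 540 nm on an ELISA reader. Cycloheximide and a reference peptide run as positive controls. Values given as % inhibition of cellular proliferation, mean ± SE.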
For orientation: Tetrazolium assays rely on reduction of a dye to a coloured formazan, in cell work by metabolically active cells.

Assay [2] relates to A-431. Briefly: Antiproliferative activity against human A431 cells at 10 uM after 48 hrs by MTT assay. Particulars: A-431, 48 h. In short, it runs like this:
as §1

Assay [3] concerns A-431. Briefly: Antiproliferative activity against human A431 cells at 50 uM after 48 hrs by MTT assay. Particulars: A-431, 48 h. A digest of the protocol: as §1
Assay [4] concerns SW480. Briefly: Antiproliferative activity against human SW480 cells at 50 uM after 48 hrs by MTT assay. Particulars: SW480, 48 h. A digest of the protocol:
as §1

The subject of assay [5] is SW480. Briefly: Antiproliferative activity against human SW480 cells at 25 uM after 48 hrs by MTT assay. Particulars: SW480, 48 h. In short, it runs like this: as §1
In assay [6] the test system is SW480. Briefly: Antiproliferative activity against human SW480 cells at 10 uM after 48 hrs by MTT assay. Particulars: SW480, 48 h. In short, it runs like this: as §1

As for `CC(C)(C)OC(=O)N[C@@H](Cc1ccc(O)cc1)C(=O)N[C@H](Cc1c[nH]c2ccccc12)C(=O)N[C@@H](CCCCNC(=O)OCc1ccccc1)C(=O)O`, in the assay on A-431 [1], the inhibition at 25 µM worked out at 0%. In the assay on A-431 [2], this compound returned an inhibition at 10 µM of 0%. For the same compound, the inhibition at 50 µM with A-431 [3] was 2%.

Take `N[C@@H](Cc1ccc(O)cc1)C(=O)N[C@H](Cc1c[nH]c2ccccc12)C(=O)O`: in the assay on A-431 [1], testing at 25 µM gave an inhibition of 8%. This compound had an inhibition at 10 µM in the assay on A-431 [2] of 0%. The same compound showed an inhibition at 50 µM in the assay with A-431 [3] of 11%.

In turn, `CC(C)(C)OC(=O)N[C@@H](Cc1ccc(O)cc1)C(=O)N[C@H](Cc1c[nH]c2ccccc12)C(=O)N[C@@H](CCCCNC(=O)OCc1ccccc1)C(=O)OCC1c2ccccc2-c2ccccc21` yielded an inhibition at 25 µM in the assay on A-431 [1] of 7%. Moreover, the inhibition at 10 µM in the assay on A-431 [2] turned out to be 2%. This compound also registered an inhibition at 50 µM in the assay with A-431 [3] of 7%.

As to `N[C@@H](Cc1ccc(O)cc1)C(=O)N[C@H](Cc1c[nH]c2ccccc12)C(=O)N[C@@H](CCCCNC(=O)OCc1ccccc1)C(=O)O`, at 25 µM the inhibition with A-431 [1] was 0%. The compound further had an inhibition at 10 µM with A-431 [2] of 0%. In the assay with A-431 [3], this compound gave an inhibition at 50 µM of 0%.

Take `C[C@@H]1C[C@@H]([C@H](O)CC2CC(=O)NC(=O)C2)C(=O)[C@@H](C)C1` [CYCLOHEXIMIDE]: the values for the inhibition at 50 µM with SW480 [4] and in the assay on A-431 [3] were 92% and 80%, respectively. Besides, the inhibition at 25 µM in the assay on A-431 [1] turned out to be 70%; with SW480 [5], 85%. Also, the inhibition at 10 µM with A-431 [2] turned out to be 40%; in the assay with SW480 [6], 68%.

Consider `C[C@@H](O)[C@H](NC(=O)[C@@H]1CSSC[C@H](NC(=O)[C@H](N)Cc2ccccc2)C(=O)N[C@@H](Cc2ccc(O)cc2)C(=O)N[C@H](Cc2c[nH]c3ccccc23)C(=O)N[C@@H](CCCCN)C(=O)N1)C(N)=O` [TT-232] (H-[dF]CY[dW]KCT-NH2; disulfide 2-6), for which the inhibition at 50 µM turned out to be 88% in the assay with SW480 [4] and 80% with A-431 [3]. Also, the figures for the inhibition at 25 µM in the assay with A-431 [1] and with SW480 [5] were 60% and 47%, respectively. Besides, the inhibition at 10 µM with A-431 [2] was determined as 50%; in the assay on SW480 [6], 13%.

Broadly, the inhibition is the drop in the measured response relative to a control, in per cent. The low end stands for a response near the control, the high end for a response far below the control.
